# From article PMC7740640 (Xenobiotica; the fate of foreign compounds in biological …, 2020)
# “And” between values parts separate entries of the source, which are not always exact repeats. Equal values may be shown once.
# What was measured:
# Assay type in all cases: in vitro ADME
# CYP2B6 [1] = biological target: T1, CYP2B6 (Homo sapiens, UniProt P20813); experiment: C152 metabolism; settings: for Specific rate: CYP2B6
# T1 sequence (P20813 1-491): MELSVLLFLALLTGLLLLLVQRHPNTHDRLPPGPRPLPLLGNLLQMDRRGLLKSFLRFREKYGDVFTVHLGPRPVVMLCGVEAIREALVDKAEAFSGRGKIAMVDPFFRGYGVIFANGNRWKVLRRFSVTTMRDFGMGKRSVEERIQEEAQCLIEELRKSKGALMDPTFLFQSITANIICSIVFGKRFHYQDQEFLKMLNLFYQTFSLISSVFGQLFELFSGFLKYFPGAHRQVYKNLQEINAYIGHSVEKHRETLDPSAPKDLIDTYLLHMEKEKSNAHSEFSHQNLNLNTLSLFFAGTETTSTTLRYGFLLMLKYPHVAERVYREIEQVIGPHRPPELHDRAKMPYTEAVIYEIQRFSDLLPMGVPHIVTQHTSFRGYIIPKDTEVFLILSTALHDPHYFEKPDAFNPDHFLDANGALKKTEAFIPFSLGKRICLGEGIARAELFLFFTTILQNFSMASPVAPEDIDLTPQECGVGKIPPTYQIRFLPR
# Procedure, shortened: (§1)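 Human P450s in Supersomes that co-express human CPR and cytochrome b5. Reaction in 0.1 M Na-HEPES pH 7.4 with 60 mM KCl, stirred at 30 °C. C152 0.1–30 μM added from acetone stock; 200 μM NADPH starts it. Fluorescence rise read at 500 nm (isosbestic, mono-demethylation step). Rate is the linear slope over 3–5 min, scaled by the C151–C152 fluorescence difference. Michaelis–Menten or Hill fit, Vmax per P450, 2–6 runs; rate at 30 μM computed from fit.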
# CYP2C8 = biological target: T2, CYP2C8 (Homo sapiens, UniProt P10632); experiment: C152 metabolism
# T2 sequence (P10632 1-490): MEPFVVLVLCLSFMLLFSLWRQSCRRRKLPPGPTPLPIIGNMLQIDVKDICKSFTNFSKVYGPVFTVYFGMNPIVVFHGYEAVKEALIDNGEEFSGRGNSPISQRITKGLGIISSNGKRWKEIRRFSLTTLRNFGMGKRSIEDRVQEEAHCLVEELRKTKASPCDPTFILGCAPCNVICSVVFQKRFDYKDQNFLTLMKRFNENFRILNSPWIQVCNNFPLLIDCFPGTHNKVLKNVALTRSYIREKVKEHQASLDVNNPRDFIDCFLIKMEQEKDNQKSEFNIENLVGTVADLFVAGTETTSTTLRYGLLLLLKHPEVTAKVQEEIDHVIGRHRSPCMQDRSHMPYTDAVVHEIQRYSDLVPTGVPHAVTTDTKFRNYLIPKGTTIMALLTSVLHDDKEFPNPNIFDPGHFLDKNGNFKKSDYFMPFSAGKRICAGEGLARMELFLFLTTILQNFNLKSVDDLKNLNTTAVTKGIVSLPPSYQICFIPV
# CYP2C9 = CYP2C9 (Homo sapiens, UniProt P11712); experiment: C152 metabolism; settings: for Specific rate: CYP2C9
# Procedure, shortened: as §1
# CYP2C19 = CYP2C19 (Homo sapiens, UniProt P33261); experiment: C152 metabolism; settings: for Specific rate: CYP2C19
# Procedure, shortened: as §1
# CYP2D6 = CYP2D6 (Homo sapiens, UniProt P10635); experiment: C152 metabolism by Supersomes containing CYP2D6; settings: recombinant CYP2D6 Supersomes
# CYP2B6 [2] = biological target: T1, CYP2B6; experiment: Formation of C151 from C152; settings: SS(2B6)
# Procedure, shortened: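 Probes hold 5–20 pmol P450 in 0.1 M Na-HEPES pH 7.4 with 60 mM KCl. C152 added from 0.5 or 4 mM acetone stock; reaction started with 500 μM NADPH (final), run 5 min at 30 °C with shaking. Quenched with isopropanol containing phenacetin internal standard, then centrifuged. C151 quantified by reverse-phase LC with ESI-positive MRM MS/MS (m/z 230.16→157.2). Michaelis–Menten or Hill fit; normalized per P450 (Supersomes) or CPR (HLM).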
# CYP1A2 = biological target: T3, CYP1A2 (Homo sapiens, UniProt P05177); experiment: Projected involvement in C152 metabolism in HLM
# T3 sequence (P05177 2-516 limits assumed): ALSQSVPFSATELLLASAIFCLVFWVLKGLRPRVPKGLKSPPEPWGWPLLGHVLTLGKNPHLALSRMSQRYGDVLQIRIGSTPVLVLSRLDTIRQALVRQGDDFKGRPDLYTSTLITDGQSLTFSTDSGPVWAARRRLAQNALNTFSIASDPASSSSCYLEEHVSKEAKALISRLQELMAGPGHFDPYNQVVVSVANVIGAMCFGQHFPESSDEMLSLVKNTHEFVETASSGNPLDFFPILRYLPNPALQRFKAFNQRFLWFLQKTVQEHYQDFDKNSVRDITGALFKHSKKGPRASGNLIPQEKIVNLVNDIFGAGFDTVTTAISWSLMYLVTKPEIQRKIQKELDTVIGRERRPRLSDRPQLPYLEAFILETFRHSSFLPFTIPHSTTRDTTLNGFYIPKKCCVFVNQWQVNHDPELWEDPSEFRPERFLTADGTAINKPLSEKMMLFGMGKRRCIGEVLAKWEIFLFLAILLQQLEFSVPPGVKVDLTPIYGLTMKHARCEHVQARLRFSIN
# Procedure, shortened: (§2)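 Calculated values, no new incubations. Each of seven C152-metabolizing P450s has a fractional content in the pooled HLM P450 pool (LC-MS/MS MRM). That fraction is multiplied by its Supersome Vmax (saturation) or by its rate at 30 μM C152 from Hill or Michaelis–Menten parameters. Expected participation (% TNR) is each normalized rate divided by the sum of all seven.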
# CYP3A4 = CYP3A4 (Homo sapiens, UniProt P08684); experiment: Projected involvement in C152 metabolism in HLM
# Procedure, shortened: as §2
# [3] = at 30 μM C152, calculated from fit parameters
# [4] = at saturation (Vmax in Supersomes)
# [5] = at saturation of all P450 species
# CYP2C9, sequence (P11712 whole entry): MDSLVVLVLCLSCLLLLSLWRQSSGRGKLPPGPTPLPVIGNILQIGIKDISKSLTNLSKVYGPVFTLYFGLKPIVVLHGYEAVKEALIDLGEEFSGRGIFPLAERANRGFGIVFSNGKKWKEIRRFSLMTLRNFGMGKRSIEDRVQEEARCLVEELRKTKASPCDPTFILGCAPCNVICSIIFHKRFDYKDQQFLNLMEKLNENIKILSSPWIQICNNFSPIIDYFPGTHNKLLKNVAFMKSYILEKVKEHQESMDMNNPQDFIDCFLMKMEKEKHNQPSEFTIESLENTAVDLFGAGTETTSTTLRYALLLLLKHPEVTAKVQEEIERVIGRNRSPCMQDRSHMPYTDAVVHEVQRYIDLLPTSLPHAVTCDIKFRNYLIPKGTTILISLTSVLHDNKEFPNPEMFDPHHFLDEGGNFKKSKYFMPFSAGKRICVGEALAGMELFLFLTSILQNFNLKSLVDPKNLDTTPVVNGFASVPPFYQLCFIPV
# CYP3A4, sequence (P08684 2-503 limits assumed): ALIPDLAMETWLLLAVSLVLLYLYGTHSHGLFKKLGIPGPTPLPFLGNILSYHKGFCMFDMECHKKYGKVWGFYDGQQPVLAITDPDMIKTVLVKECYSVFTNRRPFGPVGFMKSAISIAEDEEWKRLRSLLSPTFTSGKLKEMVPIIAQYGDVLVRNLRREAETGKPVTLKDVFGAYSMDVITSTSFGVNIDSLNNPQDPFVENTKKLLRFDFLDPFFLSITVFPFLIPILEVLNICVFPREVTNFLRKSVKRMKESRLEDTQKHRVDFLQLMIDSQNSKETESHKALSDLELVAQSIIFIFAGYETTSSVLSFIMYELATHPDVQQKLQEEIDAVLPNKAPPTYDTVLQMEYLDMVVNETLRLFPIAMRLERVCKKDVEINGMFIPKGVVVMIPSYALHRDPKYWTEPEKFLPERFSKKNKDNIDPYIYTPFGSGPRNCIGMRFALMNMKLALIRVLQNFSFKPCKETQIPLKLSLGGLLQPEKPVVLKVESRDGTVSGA
# CYP2C19, sequence (P33261 whole entry): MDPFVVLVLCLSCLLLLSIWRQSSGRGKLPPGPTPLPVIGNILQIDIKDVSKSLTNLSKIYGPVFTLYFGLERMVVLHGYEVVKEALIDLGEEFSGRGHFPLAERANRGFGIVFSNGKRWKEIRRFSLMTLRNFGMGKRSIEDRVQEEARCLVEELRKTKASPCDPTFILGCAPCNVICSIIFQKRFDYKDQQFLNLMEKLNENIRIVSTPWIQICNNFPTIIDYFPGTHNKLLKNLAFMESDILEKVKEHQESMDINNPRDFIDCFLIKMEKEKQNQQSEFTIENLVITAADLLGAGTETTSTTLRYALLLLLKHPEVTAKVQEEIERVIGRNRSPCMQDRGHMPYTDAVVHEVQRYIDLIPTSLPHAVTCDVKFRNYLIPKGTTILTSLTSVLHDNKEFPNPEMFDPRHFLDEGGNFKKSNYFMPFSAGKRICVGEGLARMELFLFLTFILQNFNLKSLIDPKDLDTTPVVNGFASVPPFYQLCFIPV
# CYP2D6, sequence (P10635 whole entry): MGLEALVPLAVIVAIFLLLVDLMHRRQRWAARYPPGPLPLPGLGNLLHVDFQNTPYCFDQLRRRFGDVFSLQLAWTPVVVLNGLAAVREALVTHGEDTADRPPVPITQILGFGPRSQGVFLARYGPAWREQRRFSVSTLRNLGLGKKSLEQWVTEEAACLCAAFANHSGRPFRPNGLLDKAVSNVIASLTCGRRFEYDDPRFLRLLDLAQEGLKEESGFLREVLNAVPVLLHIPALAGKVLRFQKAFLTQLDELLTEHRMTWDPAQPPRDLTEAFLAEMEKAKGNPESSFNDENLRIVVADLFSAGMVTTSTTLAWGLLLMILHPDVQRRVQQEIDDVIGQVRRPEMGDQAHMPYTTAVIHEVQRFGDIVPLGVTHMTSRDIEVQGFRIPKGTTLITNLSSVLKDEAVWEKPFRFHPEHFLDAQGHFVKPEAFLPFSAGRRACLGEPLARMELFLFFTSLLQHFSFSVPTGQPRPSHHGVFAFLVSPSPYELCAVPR
smiles,measurement,setting,value
"CN(C)c1ccc2c(C(F)(F)F)cc(=O)oc2c1 [C152, 7-Dimethylamino-4-trifluromethylcoumarin]",Specific rate,CYP2B6 [1]; [3],46.6 min⁻¹
same,Specific rate,CYP2B6 [1]; [4],49.3 min⁻¹
same,"Vmax (C152 metabolism, fluorimetric assay)","CYP2B6 [1]; SS(2B6), mol C152 per mol P450 per min",49 ± 11 min⁻¹
same,"Fraction of C151 formed, Fluorimetry","CYP2B6 [1]; SS(2B6), scanning fluorimetry with PCA",7.3±3.4%
same,Km,"CYP2B6 [1]; read-out: KM or S50 (C152 metabolism, fluorimetric assay), SS(2B6), Michaelis-Menten fit, 30 °C, pH 7.4",1.8 ± 0.2 µM
same,Specific rate,"CYP2C8; CYP2C8, at 30 μM C152, calculated from fit parameters",1.9 min⁻¹
same,"N, Hill coefficient (C152 metabolism, fluorimetric assay)",CYP2C8; SS(2C8),2.6±0.3
same,"Vmax (C152 metabolism, fluorimetric assay)","CYP2C8; SS(2C8), mol C152 per mol P450 per min",2.6 ± 0.8 min⁻¹
same,Km,"CYP2C8; read-out: KM or S50 (C152 metabolism, fluorimetric assay), SS(2C8), Hill fit (S50), 30 °C, pH 7.4",12 ± 6 µM
same,Specific rate,CYP2C9; [3],2.0 min⁻¹
same,Specific rate,CYP2C9; [4],3.9 min⁻¹
same,"Vmax (C152 metabolism, fluorimetric assay)","CYP2C9; SS(2C9), mol C152 per mol P450 per min",3.9 ± 1.2 min⁻¹
same,Km,"CYP2C9; read-out: KM or S50 (C152 metabolism, fluorimetric assay), SS(2C9), Michaelis-Menten fit, 30 °C, pH 7.4",29 ± 8 µM
same,Specific rate,CYP2C19; [3],6.5 min⁻¹
same,Specific rate,CYP2C19; [4],7.8 min⁻¹
same,"Vmax (C152 metabolism, fluorimetric assay)","CYP2C19; SS(2C19), mol C152 per mol P450 per min",7.8 ± 3.4 min⁻¹
same,"Fraction of C151 formed, Fluorimetry","CYP2C19; SS(2C19), scanning fluorimetry with PCA",3.2±2.4%
same,Km,"CYP2C19; read-out: KM or S50 (C152 metabolism, fluorimetric assay), SS(2C19), Michaelis-Menten fit, 30 °C, pH 7.4",5.7 ± 1.1 µM
same,activity with C152,CYP2D6,no detectable activity
same,"Fraction of C151 formed, LC-MS",CYP2B6 [2]; C151 formed over total C152 metabolized,4% and 4.0±0.8%
same,"Vmax (Formation of C151, LC-MS)",CYP2B6 [2]; mol C151 formed per mol P450 per min,1.8 ± 0.4 min⁻¹
same,Km,"CYP2B6 [2]; read-out: KM or S50 (Formation of C151, LC-MS), Michaelis-Menten fit",1 ± 0.4 µM
same,Normalized rate,CYP1A2; at 30 μM C152,0.375 min⁻¹
same,Expected participation,"CYP1A2; at 30 μM C152, % TNR",3.08%
same,Normalized rate,CYP1A2; [5],0.412 min⁻¹
same,Expected participation,"CYP1A2; at saturation of all P450 species, % TNR",3.10%
same,Normalized rate,CYP3A4; at 30 μM C152,10.3 min⁻¹
same,Expected participation,"CYP3A4; at 30 μM C152, % TNR",84% and 84.75%
same,Normalized rate,CYP3A4; [5],10.8 min⁻¹
